Among the data in ChEMBL document CHEMBL5385968 (RSC Med Chem, 2024) are Activity, inhibition and IC50 values, retold here.

The nature of data set [1]: Cytotoxicity against CD-1 mouse bone marrow leucocytes assessed as reduction in cell viability at 25 uM incubated for 90 mins by CellTiter-Glo Luminescent assay. The data set is classed as toxicity, cell-based. Conditions: leucocyte. The method in brief: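 CD-1 mouse bone marrow leukocytes at 10^4 cells/well were exposed to compounds up to 25 μM (highest tested; final DMSO 1%) for 90 min at 37 °C, 5% CO2. Viability was read by CellTiter-Glo luminescence. IC50 values are mean ± SD of three independent experiments.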

The subject of the next data set is Leucocyte. In words: Antiradical activity against PMA-stimulated BALB/c mouse bone marrow leucocytes assessed as inhibition of ROS production at 50 uM measured for 60 mins by chemiluminescence based analysis. The data set is classed as functional, cell-based. In short, it runs like this: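 BALB/c mouse bone marrow leukocytes were suspended at 10^6 cells/ml in HBSS with Ca2+/Mg2+ and 40 μM L-012. Compounds were added in HBSS+ (final DMSO 1%), tested up to a highest concentration of 50 μM. Cells were stimulated with 200 nM PMA, and chemiluminescence was read every 2 min for 60 min at 37 °C. IC50 came from % inhibition of the 60-min integrated signal versus log concentration (5–7 concentrations, nonlinear regression). Values are mean ± SD, n=3.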

For data set [2], the target named is T1, Neutrophil elastase (Homo sapiens) (UniProt P08246).
T1 sequence (whole entry): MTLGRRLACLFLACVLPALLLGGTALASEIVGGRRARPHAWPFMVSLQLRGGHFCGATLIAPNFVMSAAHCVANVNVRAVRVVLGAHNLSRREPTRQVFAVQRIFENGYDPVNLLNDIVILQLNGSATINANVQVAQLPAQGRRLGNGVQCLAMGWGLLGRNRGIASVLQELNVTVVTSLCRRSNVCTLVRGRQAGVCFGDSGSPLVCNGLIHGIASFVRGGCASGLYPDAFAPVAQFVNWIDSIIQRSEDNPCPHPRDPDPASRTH
Nature of the data set: Inhibition of human neutrophil elastase using N-methylsuccinyl-Ala-Ala-Pro-Val-7-amino-4-methylcoumarin as substrate at 50 uM measured every 30 secs for 10 mins by fluorescence based analysis.

Data set [3] can be described thus: Antiradical activity against PMA-stimulated BALB/c mouse bone marrow leucocytes assessed as inhibition of ROS production measured for 60 mins by chemiluminescence based analysis. The data set is classed as functional, cell-based. Conditions: Leucocyte, 1 h. In short, it runs like this: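 BALB/c mouse bone marrow leukocytes were suspended at 10^6 cells/ml in HBSS with Ca2+/Mg2+ and 40 μM L-012. Compounds were added in HBSS+ (final DMSO 1%), tested up to a highest concentration of 50 μM. Cells were stimulated with 200 nM PMA, and chemiluminescence was read every 2 min for 60 min at 37 °C. Values are mean ± SD, n=3.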

Active and inactive are the calls of the source. The rule behind the calls is not given here.

In the case of `CCCCCC(=O)n1[se]c2ccccc2c1=O`, the Activity result in data set [1] is reported as “Non-Toxic”. Also, in the data set on Leucocyte, the inhibition result was “inactive”.
`CCOC(=O)n1[se]c2ccccc2c1=O`: the inhibition entry in data set [2] was “inactive”.
Turning to `O=c1c2ccccc2[se]n1-c1ccccc1`, the inhibition result in data set [2] is “inactive”.
In the case of `CC(C)(C)C(=O)Oc1ccc(S(=O)(=O)Nc2ccccc2C(=O)NCC(=O)O)cc1`, the Activity result in data set [1] is given as “Non-Toxic”.
For the compound `CC(C)(C)C(=O)Oc1ccc(S(=O)(=O)n2[se]c3ccccc3c2=O)cc1`, in data set [1], the Activity entry is on record as “Non-Toxic”.
Regarding `CCOC(=O)c1ccc(-n2[se]c3ccccc3c2=O)cc1`, the inhibition entry in data set [2] is “inactive”. Besides, in data set [1], the Activity result is on record as “Non-Toxic”.
Consider `O=C(NC1CC1)c1ccc(-n2[se]c3ccccc3c2=O)cc1`, for which, in data set [2], the inhibition result is “inactive”.
On to `CCOC(=O)CC(=O)n1[se]c2ccccc2c1=O`, for which the inhibition result in data set [2] is “inactive”.
On to `O=C(c1ccsc1)n1[se]c2ccccc2c1=O`, for which the inhibition entry in data set [2] was “inactive”. Also, the Activity result in data set [1] was “Non-Toxic”.
For the compound `O=C(NC1CC1)n1[se]c2ccccc2c1=O`, the inhibition result in data set [2] is “inactive”.
Turning to `Cc1cccc(C(=O)n2[se]c3ccccc3c2=O)c1`, the Activity entry in data set [1] is given as “Non-Toxic”.
For `O=C(C1CC1)n1[se]c2ccccc2c1=O`, the IC50 in data set [3] is 50 nM.
On to `Cc1cccc(NC(=O)c2ccc(-n3[se]c4ccccc4c3=O)cc2)c1`, for which the inhibition result (in data set [2]; in the data set with Leucocyte) was “inactive” in each case. Also, the Activity result in data set [1] is recorded as “Non-Toxic”.
